Screening data from PubChem BioAssay.
Sampled rows, rich in hits. Any-hit rate of the full collection: about 2.5%.
PRMT1 FP inh – PRMT1 (human) inhibition, primary screen | Q99873 | recombinant PRMT1, activity-based probe fluorescence polarization | inhibition, % at 2.79 µM | 370,000 compounds, 1.3% hits | AID 652257;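 active = inhibition above about 21% made by adding two undisclosed values, limit read from the data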
Target sequence (Q99873 whole entry, looked up): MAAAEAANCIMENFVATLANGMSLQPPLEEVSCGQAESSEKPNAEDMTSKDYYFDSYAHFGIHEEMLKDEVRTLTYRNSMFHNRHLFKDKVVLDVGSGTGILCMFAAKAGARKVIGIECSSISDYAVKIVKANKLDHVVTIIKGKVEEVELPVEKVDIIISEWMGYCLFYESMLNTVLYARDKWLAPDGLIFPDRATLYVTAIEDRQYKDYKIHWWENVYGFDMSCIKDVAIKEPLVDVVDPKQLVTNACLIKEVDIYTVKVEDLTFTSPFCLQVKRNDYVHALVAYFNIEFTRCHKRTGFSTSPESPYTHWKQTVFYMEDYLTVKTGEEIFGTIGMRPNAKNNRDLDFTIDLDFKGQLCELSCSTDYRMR
SIAE inh – human SIAE inhibition, primary screen. SIAE FP-Rh probe binding, fluorescence polarization. 370,000 compounds, 0.69% hits. AID 1053197. Q9HAT2. inhibition, % at 9.66 µM;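 active = inhibition above a cutoff: mean of compounds within the control limits plus 3 SD of those, cut at about 17% in these data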
HTRA1 inh – blocks human HTRA1 serine peptidase; recombinant HTRA1, FP-rhodamine activity-based probe, fluorescence polarization; inhibition, % at 5.96 µM; 340,000 compounds, 0.5% hits; in the data active = inhibition above about 36%
mABHD4 FP – inhibitors of mouse ABHD4 | Q8VD66 | purified mABHD4, FP-Rh probe fluorescence polarization | inhibition, % at 8.92 µM | 370,000 compounds, 0.54% hits | AID 720543;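 active = inhibition exceeding the mean over every tested compound plus 3 SD, cut at about 30% in these data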
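assay system = mABHD4 protein | compound dosing = single nominal dose of 8.92 µM, 0.89% DMSO final | read-out basis = percent inhibition of probe binding, normalized to plate controls | schedule = Enzyme–compound pre-incubation 45 min, then probe 60 min, both 25 °C | detection = fluorescence polarization, excitation 525 nm, emission 598 nm, BODIPY TMR filters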
TCR-CD3 inh – blocks the human TCR-CD3 interaction. inhibition, % at 9.4 µM. 360,000 compounds, 0.37% hits. TAMRA-labeled TCR probe fluorescence, biochemical. AID 651800; in the data active = inhibition above about 19%;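 also: recombinant mutant TCR 2C K166C tagged with TAMRA read by polarization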
PRMT1 confirm – PRMT1 (human) inhibition, FP confirmation | shares compounds with PRMT1 FP inh | recombinant His-PRMT1, activity-based probe fluorescence polarization | inhibition, % at 2.79 µM | 3,300 compounds, 42% hits | AID 687036;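 active = mean inhibition across replicates above the hit cutoff derived for the earlier primary screen, cut at about 22% in these data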
A number is an active result; . = inactive; / = not tested or not shown.

SMILES | PRMT1 FP inh | SIAE inh | HTRA1 inh | mABHD4 FP | TCR-CD3 inh | PRMT1 confirm
Cn1cnnc1SCc1ccc(-c2ccc(Br)cc2)o1 | 30 | . | . | . | . | .
CC(C)n1c(=S)[nH]c2c1c(=O)[nH]c(=O)n2C | 44.7 | . | . | . | . | 46.8
CCN1CCN(Cc2ccc(NC(=O)c3cc(NC(=O)c4ccc5n[nH]nc5c4)cc(OC)c3)cc2C(F)(F)F)CC1 | . | . | . | . | . | /
CC(C)(C)C(=O)Nc1cc2c3c(c1)CCC(=O)N3CCC2 | . | . | . | . | . | /
COc1cc2c(cc1OC)/C(=C/C#N)NC(C)(C)C2 | . | . | . | . | . | /
Cc1ccccc1N1C(=O)c2cccc3c(N(C)CCO)ccc(c23)C1=O | 71.4 | . | . | . | . | 62.6
Cc1cccc(NC(=O)CC2SC(=O)N(c3ccccc3)C2=O)c1 (stereo unspecified) | . | . | . | . | . | /
CCN=C1SC(CC(=O)NC(N)=O)C(=O)N1CC (stereo unspecified) | . | . | . | . | . | /
COc1ccc(CCNC(=O)c2cc(-c3ccco3)nc3ccccc23)cc1 | 39.5 | . | / | . | . | .
CCn1ncc(CN2CCC(Oc3cc(C(=O)NC4CC4)ccc3OC)CC2)c1C | . | . | . | . | . | /
Cc1ccc(NC(=O)Cn2sc3nc(C)cc(C)c3c2=O)c(Cl)c1 | 79 | . | . | . | . | 88
C=CCc1cccc(CNc2nc3ccccc3n2CC)c1O | . | . | . | . | . | /
O=C(COC(=O)c1cc(-c2ccco2)nc2ccccc12)NCc1ccccc1 | 35.6 | . | . | . | . | .
CCCCC(=O)Nc1c(O)c2ccccc2[nH]c1=O | 31 | . | . | . | . | .
CCOc1ccccc1NC(=O)c1c(NC(=O)CCC(=O)O)sc2c1CCCCC2 | 25 | . | . | . | . | .
CC1(C)NC(=O)N(CC(=O)N2CCN(c3ccc([N+](=O)[O-])cc3)CC2)C1=O | . | . | . | . | . | /
Cc1ccc(S(=O)(=O)NN=CC=CC=NNS(=O)(=O)c2ccc(C)cc2)cc1 | 39.2 | . | . | . | . | 44.1
Cc1cc(C)c2c(=O)n(CC(=O)Nc3cccc(F)c3)sc2n1 | 90 | . | . | . | . | 84
O=[N+]([O-])c1ccc(Cl)c(CN2CCN(c3ncc(Cc4ccccc4)cn3)CC2)c1 | . | . | / | . | . | /
Cc1ccc2[nH]c3ccccc3c(=O)c2c1 | . | . | . | . | . | /
CC(C)CC(=O)/C=C/n1c(=S)oc2ccccc21 | . | . | . | . | . | /
S=c1[nH]nc(-c2n[nH]c3c2CCC3)n1N=Cc1c2ccccc2cc2ccccc12 | 50.0 | . | / | . | / | 48.8
O=C(COc1ccccc1Cl)Nc1ccccc1C(=O)N1CCCCC1 | . | . | . | . | . | /
O=C(Nc1nc(-c2ccco2)c(-c2ccco2)s1)c1c(F)cccc1Cl | 54 | . | . | . | . | .
O=C(CSc1nccc(=O)[nH]1)Nc1ccc(Br)c(Cl)c1 | . | . | . | . | . | /
SMILES | PRMT1 FP inh | SIAE inh | HTRA1 inh | mABHD4 FP | TCR-CD3 inh | PRMT1 confirm
O=C(O)c1ccc(/C=C2\SC(=S)N(NC(=O)c3ccccc3[N+](=O)[O-])C2=O)cc1 | 29 | . | . | . | . | .
COc1cccc(NC(=O)CSC(N)=O)c1 | 62.6 | . | . | . | . | 86.8
CCC1(C)Cc2ccccc2-c2[nH][nH]c(=O)c21 (stereo unspecified) | . | . | . | . | . | /
COC(=O)C1(C)NC(c2ccc(O)cc2)C2C(=O)N(c3ccc(C)cc3)C(=O)C21 (stereo unspecified) | . | . | . | . | . | /
C=CCNC(=S)N1CCN(c2ncc(C(F)(F)F)cc2Cl)CC1 | . | . | . | . | . | /
CCOc1ccccc1N1CSC2=C(C#N)C(c3c(OC)ccc4ccccc34)CC(=O)N2C1 (stereo unspecified) | 49.3 | . | . | . | . | 70.4
Cc1nc2ccc(NC(=O)c3ccc(F)cc3Cl)cc2c(=O)[nH]1 | . | . | / | . | / | /
Cc1[nH]c2ccccc2c1C(=O)C(=O)N1CCN(c2cccc(Cl)c2)CC1 | . | . | . | . | . | /
COc1ccc(C(=O)N2CCC(C)(C(=O)O)C2)cc1OC (stereo unspecified) | . | . | / | . | . | /
CCC1(c2ccc(OC)cc2)NC(=O)N(CC(=O)NC2CCCCC2C)C1=O (stereo unspecified) | . | . | . | . | . | /
O=C(CN1C(=O)C2CC=CCC2C1=O)Nc1ccc(Br)cc1 (stereo unspecified) | . | . | . | . | . | /
CCOC(=O)CC(=O)CSc1nc(-c2cccnc2)cc(C)c1C#N | . | . | . | . | . | /
CC(C)c1ccc(CCNC(=O)CSC(=S)N2CCCC2)cc1 | 31.6 | . | . | . | . | .
Cc1[nH]nc2c1C(c1cccc(C(F)(F)F)c1)NC2=O (stereo unspecified) | . | . | / | . | . | /
N#CC1=C2SCN(c3ccc(F)cc3)CN2C(=O)CC1c1cccc(F)c1 (stereo unspecified) | 27.5 | . | . | . | . | 60.6
COc1cc(/C=N/NC(=O)C(Cc2c[nH]c3ccccc23)NC(=O)OCC(C)C)cc([N+](=O)[O-])c1OCc1ccccc1 (stereo unspecified) | . | . | . | . | . | /
CCC(=O)N1CC2(CC(c3cccc(NC(=O)CC(c4ccccc4)c4ccccc4)c3)=NO2)C[C@H]1C(N)=O (stereo partly specified) | . | . | . | . | . | /
CC1Cc2cc(S(=O)(=O)NCc3ccccc3)ccc2N1C(=O)C1CC1 (stereo unspecified) | 47 | . | . | . | . | .
Clc1ccccc1-c1ccc2nccn2c1 | . | . | / | . | . | /
NC(=O)c1ccc(SCC(=O)OCC(=O)NCC2CCCCC2)c([N+](=O)[O-])c1 | . | . | . | . | . | /
O=C(CSC1=NCCN1)Nc1cccc(C(F)(F)F)c1 | 52.1 | . | . | . | . | 35.0
O=C(NCCCc1ccccc1)OC1CC2CC1[C@H]1CCCCN1[C@H]2Cc1ccccc1 (stereo partly specified) | . | . | / | . | / | /
Cc1cc(Br)cn2c(Cc3ccsc3)c(-c3ccco3)nc12 | 27 | . | / | . | . | .
CCCN(CCC)C1CC(=O)N(Cc2ccccc2)C1=O (stereo unspecified) | 76 | . | . | . | . | 24
Fc1cccc(/C=C2\CCCC3=C2NC(=S)NC3c2cccc(F)c2)c1 (stereo unspecified) | 64 | . | . | . | . | .
